Test [1] in a line: Inhibition of p38 assessed as rate of ATF-2 phosphorylation at 10 uM by immunosorbent non-radioactive enzyme assay. The essentials:
(§1)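 p38α MAP kinase ELISA-type (immunosorbent, non-radioactive) assay. Enzyme was incubated with ATP at 100 µM, ATF-2 as substrate, and test compound at 10^-5 to 10^-8 M. Activity was read as the rate of ATF-2 phosphorylation. SB203580 served as the reference inhibitor.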

Test [2] has as its target RAC-alpha serine/threonine-protein kinase (Homo sapiens) (UniProt P31749). Nature of the test: Inhibition of AKT1 at 10 uM.
In test [3] the target is T1, NUAK family SNF1-like kinase 1 (Homo sapiens) (UniProt O60285).
T1 sequence (whole entry): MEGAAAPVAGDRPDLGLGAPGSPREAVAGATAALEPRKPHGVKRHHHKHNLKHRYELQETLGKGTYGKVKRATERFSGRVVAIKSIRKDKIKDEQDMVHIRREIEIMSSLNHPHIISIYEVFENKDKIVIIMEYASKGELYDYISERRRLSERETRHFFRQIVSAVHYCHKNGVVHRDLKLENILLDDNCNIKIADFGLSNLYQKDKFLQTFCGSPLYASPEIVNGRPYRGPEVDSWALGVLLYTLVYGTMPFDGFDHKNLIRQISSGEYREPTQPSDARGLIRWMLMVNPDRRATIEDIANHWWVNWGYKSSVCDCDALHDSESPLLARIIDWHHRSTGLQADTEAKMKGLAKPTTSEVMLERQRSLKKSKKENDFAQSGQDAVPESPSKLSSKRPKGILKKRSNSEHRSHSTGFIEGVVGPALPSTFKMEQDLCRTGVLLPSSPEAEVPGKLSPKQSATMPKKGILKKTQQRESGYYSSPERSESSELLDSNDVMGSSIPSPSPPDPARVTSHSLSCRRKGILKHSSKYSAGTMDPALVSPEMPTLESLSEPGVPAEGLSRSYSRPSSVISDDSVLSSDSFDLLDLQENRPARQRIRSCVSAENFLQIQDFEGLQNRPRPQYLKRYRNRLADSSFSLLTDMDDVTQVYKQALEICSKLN
Put plainly: Inhibition of ARK5 at 10 uM.

In test [4] the target is Aurora kinase B (Homo sapiens) (UniProt Q96GD4). Put plainly: Inhibition of Aurora B at 10 uM.
Test [5] addresses Tyrosine-protein kinase receptor UFO (Homo sapiens) (UniProt P30530). Put plainly: Inhibition of AXL at 10 uM.
For test [6], the system named is Serine/threonine-protein kinase B-raf (Homo sapiens), P15056 [V600E]. Put plainly: Inhibition of B-Raf V600E mutant at 10 uM.
Test [7] has as its target Casein kinase II subunit alpha (Homo sapiens) (UniProt P68400). Nature of the test: Inhibition of CK2alpha1 at 10 uM.
The target of test [8] is Focal adhesion kinase 1 (Homo sapiens) (UniProt Q05397). Put plainly: Inhibition of FAK at 10 uM.
Test [9] concerns the target Insulin-like growth factor 1 receptor (Homo sapiens) (UniProt P08069). Put plainly: Inhibition of IGF1R at 10 uM.
In test [10] the target is Insulin receptor (Homo sapiens) (UniProt P06213). Put plainly: Inhibition of INSR at 10 uM.
Test [11] concerns the target Hepatocyte growth factor receptor (Homo sapiens) (UniProt P08581). Nature of the test: Inhibition of MET at 10 uM.
The target in test [12] is Serine/threonine-protein kinase PLK1 (Homo sapiens) (UniProt P53350). Put plainly: Inhibition of PLK1 at 10 uM.
Test [13] addresses Serine/threonine-protein kinase N1 (Homo sapiens) (UniProt Q16512). Nature of the test: Inhibition of PRK1 at 10 uM.
The target in test [14] is T2, Serine/threonine-protein kinase PLK4 (Homo sapiens) (UniProt O00444).
T2 sequence (whole entry): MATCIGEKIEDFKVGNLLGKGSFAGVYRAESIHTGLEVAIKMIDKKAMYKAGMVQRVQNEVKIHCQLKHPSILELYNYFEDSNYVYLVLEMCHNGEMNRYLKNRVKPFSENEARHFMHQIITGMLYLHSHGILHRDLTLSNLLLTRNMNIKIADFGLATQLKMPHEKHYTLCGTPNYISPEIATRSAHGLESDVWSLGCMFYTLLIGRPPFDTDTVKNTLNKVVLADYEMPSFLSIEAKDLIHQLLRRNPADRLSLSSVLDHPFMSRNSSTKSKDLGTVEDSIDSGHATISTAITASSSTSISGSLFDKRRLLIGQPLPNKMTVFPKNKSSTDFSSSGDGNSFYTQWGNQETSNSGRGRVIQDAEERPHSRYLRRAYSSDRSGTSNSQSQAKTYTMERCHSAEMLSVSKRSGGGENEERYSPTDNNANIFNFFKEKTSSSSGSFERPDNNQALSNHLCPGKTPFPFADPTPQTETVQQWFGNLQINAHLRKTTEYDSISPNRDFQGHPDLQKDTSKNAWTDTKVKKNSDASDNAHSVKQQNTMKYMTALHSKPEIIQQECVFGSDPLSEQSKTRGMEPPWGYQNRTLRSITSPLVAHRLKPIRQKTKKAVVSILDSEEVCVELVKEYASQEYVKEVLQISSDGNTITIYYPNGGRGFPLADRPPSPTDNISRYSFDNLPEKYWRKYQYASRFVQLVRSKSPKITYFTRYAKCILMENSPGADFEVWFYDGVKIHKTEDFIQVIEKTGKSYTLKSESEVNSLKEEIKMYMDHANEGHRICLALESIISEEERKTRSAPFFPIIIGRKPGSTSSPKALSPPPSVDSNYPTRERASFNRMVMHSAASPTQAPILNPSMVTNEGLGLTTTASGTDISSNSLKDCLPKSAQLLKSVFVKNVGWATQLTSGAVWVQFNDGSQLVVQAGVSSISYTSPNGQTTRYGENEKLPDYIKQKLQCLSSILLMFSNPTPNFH
Put plainly: Inhibition of SAK at 10 uM.

In test [15] the target is Proto-oncogene tyrosine-protein kinase Src (Homo sapiens) (UniProt P12931). Nature of the test: Inhibition of SRC at 10 uM.
Test [16] addresses BDNF/NT-3 growth factors receptor (Homo sapiens) (UniProt Q16620). Put plainly: Inhibition of TRKB at 10 uM.
In test [17] the target is Vascular endothelial growth factor receptor 2 (Homo sapiens) (UniProt P35968). Put plainly: Inhibition of VGFR2 at 10 uM.
Test [18] is described as follows: Inhibition of p38 assessed as rate of ATF-2 phosphorylation by immunosorbent non-radioactive enzyme assay. The method, boiled down:
as §1

Molecules are shown by their SMILES. The source made the active and inactive calls. The rule behind the calls is not given here.

Chain of Vascular endothelial growth factor receptor 2 (Homo sapiens) (P35968 whole entry): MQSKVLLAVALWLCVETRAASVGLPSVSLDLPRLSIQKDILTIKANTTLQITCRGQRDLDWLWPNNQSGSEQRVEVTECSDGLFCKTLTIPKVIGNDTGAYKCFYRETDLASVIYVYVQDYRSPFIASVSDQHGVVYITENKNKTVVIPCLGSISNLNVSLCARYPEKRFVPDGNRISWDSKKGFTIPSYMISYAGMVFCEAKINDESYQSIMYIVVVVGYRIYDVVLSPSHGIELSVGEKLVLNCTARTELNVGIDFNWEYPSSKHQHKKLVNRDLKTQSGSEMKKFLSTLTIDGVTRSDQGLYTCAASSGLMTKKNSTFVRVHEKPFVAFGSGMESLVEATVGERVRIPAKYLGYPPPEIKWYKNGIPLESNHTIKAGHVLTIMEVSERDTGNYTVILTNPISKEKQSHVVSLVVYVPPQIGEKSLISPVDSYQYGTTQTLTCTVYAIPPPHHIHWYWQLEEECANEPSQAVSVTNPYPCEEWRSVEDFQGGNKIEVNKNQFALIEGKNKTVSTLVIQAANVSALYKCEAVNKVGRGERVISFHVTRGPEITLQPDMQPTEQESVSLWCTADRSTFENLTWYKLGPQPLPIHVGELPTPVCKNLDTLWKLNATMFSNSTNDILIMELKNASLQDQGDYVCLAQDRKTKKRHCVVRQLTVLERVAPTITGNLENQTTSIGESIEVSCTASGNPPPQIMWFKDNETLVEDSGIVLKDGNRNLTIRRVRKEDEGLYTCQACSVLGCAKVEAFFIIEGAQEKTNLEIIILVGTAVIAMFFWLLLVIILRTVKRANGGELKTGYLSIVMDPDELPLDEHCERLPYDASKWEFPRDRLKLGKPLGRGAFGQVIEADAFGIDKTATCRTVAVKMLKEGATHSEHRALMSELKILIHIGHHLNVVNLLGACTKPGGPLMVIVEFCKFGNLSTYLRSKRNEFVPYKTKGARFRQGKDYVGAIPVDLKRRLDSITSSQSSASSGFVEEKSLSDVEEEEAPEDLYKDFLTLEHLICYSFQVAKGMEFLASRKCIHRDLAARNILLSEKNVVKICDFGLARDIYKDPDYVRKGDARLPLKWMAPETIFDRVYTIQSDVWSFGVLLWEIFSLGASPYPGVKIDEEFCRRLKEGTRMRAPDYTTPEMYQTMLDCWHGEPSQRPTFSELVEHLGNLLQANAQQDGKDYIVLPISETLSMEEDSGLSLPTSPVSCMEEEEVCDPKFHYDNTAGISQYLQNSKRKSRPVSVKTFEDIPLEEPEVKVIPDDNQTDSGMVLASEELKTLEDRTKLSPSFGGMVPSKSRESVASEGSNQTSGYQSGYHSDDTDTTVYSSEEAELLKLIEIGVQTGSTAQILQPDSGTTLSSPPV
Chain of Casein kinase II subunit alpha (Homo sapiens) (P68400 whole entry, looked up): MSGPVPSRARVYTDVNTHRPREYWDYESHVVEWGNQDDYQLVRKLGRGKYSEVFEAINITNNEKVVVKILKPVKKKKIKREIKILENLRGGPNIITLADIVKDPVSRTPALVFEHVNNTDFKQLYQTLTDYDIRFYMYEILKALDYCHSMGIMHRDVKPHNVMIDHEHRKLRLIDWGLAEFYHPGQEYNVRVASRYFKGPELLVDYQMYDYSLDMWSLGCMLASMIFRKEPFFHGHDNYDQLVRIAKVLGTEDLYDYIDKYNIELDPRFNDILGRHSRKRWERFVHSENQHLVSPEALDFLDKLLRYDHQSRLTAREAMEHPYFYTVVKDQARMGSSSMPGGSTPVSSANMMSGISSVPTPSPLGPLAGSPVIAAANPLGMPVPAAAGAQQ
Chain of Hepatocyte growth factor receptor (Homo sapiens) (P08581 whole entry): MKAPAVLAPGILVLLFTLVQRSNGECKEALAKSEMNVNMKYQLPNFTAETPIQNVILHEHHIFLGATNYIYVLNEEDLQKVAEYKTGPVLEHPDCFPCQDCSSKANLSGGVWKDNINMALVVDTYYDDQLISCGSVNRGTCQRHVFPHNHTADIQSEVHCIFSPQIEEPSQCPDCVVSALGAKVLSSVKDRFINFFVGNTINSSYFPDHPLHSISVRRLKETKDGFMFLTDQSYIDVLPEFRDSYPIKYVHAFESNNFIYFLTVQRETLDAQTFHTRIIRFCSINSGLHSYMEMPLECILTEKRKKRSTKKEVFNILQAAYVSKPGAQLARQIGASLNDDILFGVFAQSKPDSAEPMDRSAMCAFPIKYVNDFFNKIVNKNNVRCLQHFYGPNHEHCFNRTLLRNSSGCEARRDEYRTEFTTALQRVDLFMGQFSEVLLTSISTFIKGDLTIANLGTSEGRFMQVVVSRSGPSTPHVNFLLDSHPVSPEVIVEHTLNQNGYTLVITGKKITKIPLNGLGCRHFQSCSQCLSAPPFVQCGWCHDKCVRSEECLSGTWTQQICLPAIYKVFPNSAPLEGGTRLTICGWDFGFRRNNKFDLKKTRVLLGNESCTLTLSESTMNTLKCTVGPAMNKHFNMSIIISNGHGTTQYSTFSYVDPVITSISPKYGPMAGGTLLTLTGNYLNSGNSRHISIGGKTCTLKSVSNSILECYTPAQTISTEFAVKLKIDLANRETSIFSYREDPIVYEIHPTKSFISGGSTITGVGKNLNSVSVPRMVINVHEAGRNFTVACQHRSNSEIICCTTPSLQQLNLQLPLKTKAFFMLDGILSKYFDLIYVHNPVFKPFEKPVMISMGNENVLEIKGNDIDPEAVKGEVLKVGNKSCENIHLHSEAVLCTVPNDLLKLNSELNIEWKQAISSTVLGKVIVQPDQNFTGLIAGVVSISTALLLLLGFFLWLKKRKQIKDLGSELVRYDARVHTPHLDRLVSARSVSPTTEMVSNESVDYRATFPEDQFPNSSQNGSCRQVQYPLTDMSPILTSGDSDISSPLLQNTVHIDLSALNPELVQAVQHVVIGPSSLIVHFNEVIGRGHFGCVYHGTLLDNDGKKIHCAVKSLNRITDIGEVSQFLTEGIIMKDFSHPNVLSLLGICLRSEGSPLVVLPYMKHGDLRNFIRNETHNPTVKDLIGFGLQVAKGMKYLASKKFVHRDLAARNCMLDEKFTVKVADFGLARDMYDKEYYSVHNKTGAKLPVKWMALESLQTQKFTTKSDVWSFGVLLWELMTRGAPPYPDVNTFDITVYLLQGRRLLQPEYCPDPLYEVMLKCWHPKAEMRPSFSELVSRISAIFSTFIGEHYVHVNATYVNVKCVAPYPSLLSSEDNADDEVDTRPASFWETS
Chain of Serine/threonine-protein kinase N1 (Homo sapiens) (Q16512 2-942 limits assumed): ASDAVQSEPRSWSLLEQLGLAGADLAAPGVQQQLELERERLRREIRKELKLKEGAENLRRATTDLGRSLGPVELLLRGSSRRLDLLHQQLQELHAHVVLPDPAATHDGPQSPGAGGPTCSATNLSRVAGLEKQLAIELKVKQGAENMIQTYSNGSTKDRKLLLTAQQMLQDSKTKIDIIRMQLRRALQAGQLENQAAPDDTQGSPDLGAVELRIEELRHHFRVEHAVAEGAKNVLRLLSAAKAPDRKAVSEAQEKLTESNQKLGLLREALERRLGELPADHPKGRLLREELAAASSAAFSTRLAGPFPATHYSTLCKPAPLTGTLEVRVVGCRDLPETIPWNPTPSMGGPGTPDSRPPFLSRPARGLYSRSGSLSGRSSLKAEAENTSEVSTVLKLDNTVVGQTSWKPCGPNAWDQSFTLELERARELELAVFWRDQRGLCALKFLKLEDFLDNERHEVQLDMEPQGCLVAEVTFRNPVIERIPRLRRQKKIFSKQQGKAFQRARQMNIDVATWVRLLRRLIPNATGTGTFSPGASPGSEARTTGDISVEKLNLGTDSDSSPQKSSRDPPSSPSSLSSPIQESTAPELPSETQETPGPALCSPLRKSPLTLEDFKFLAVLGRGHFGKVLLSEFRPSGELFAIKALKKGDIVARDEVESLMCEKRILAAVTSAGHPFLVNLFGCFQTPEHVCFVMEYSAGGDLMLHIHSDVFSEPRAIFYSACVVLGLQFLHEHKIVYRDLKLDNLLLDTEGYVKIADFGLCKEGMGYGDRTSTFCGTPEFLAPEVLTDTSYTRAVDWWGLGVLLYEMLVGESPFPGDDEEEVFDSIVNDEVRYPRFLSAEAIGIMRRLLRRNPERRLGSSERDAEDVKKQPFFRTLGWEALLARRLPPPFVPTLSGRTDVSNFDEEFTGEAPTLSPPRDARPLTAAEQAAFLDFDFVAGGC
Chain of Tyrosine-protein kinase receptor UFO (Homo sapiens) (P30530 whole entry): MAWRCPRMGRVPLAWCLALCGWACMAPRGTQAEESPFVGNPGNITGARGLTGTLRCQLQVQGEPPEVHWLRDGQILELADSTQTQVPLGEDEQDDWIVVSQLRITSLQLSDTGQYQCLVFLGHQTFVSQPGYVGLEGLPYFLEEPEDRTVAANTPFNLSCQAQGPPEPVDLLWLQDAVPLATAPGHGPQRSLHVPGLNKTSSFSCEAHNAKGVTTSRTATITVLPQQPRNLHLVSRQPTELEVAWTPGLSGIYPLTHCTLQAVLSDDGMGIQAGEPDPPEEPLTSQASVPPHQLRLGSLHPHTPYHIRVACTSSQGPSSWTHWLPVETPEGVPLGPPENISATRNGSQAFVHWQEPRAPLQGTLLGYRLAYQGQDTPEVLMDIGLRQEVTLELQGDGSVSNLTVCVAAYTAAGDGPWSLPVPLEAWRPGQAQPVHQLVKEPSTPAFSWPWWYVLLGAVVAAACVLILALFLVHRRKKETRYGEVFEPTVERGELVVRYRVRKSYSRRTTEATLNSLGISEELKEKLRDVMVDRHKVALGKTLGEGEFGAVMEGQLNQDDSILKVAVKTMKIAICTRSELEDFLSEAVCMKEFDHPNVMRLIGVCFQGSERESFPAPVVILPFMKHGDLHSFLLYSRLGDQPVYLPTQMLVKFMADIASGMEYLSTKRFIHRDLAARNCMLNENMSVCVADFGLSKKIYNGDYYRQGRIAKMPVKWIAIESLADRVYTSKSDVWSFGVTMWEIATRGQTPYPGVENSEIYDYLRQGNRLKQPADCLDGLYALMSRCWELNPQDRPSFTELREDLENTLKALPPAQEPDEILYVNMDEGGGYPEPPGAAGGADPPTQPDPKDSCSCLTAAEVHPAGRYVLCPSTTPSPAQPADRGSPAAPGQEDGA

The term inhibition denotes the relative decrease from the control value, in per cent. Regarding `O=C1Cc2ccccc2Cc2cc(NCc3ccccc3)ccc21`, the inhibition in test [1] worked out at 9%. In addition, the inhibition result in test [2], in test [3], in [4], in test [5], in [6] and in [7] was “inactive” in each case. Besides, the inhibition result in test [8], in test [9], in [10], in [11], in test [12] and in test [13] was “inactive” throughout. Further, the inhibition entry in [14], in test [15], in [16] and in [17] was “inactive” each time.

`O=C1Cc2ccccc2Oc2ccc(Nc3ccccc3)cc21`: the inhibition in [1] was determined as 25%.

As for `Nc1cc(F)ccc1Nc1ccc2c(c1)C(=O)Cc1ccccc1O2`, the inhibition in test [1] worked out at 46%.

For `O=C1Cc2ccccc2Cc2c(Nc3ccccc3)cccc21`, the inhibition in test [1] was found to be 47%.

The IC50 is the concentration needed to halve the response being measured. In the case of `Nc1ccccc1Nc1ccc2c(c1)C(=O)Cc1ccccc1C2`, the IC50 in test [18] turned out to be 4.01 µM. For the same compound, the inhibition result in [2], in test [3], in test [4], in [5], in [6] and in test [7] was “inactive” throughout. Besides, the inhibition result in [8], in test [9], in test [10], in test [11], in [12] and in test [13] was “inactive” throughout. The inhibition entry in test [14], in test [15], in [16] and in test [17] was “inactive” throughout.

For `Nc1ccccc1Nc1ccc2c(c1)Cc1ccccc1C(=O)C2`, the IC50 in test [18] was found to be 1.93 µM. Besides, the inhibition entry in test [2], in test [3], in test [4], in test [5], in [6] and in test [7] was “inactive” throughout. Besides, the inhibition entry in test [8], in [9], in test [10], in test [11], in test [12] and in [13] was “inactive” in each case. The inhibition result in test [14], in [15], in test [16] and in test [17] was “inactive” throughout.

Regarding `Nc1ccccc1Nc1ccc2c(c1)Cc1ccccc1CC2=O`, the IC50 in test [18] was 0.99 µM. Moreover, the inhibition result in test [2], in [3], in [4], in test [5], in [6] and in test [7] was “inactive” each time. Further, the inhibition result in test [8], in [9], in test [10], in test [11], in test [12] and in test [13] was “inactive” throughout. Besides, the inhibition entry in [14], in test [15], in test [16] and in test [17] was “inactive” in each case.

`O=C1Cc2ccccc2Oc2c(Nc3ccccc3)cccc21`: the inhibition in [1] worked out at 32%.

With `O=C1Cc2ccccc2Cc2cc(Nc3ccccc3)ccc21`, in [18], the IC50 turned out to be 1.75 µM. Moreover, the inhibition result in test [2], in test [3], in test [4], in test [5], in [6] and in [7] was “inactive” in each case. Moreover, the inhibition result in [8], in test [9], in [10], in test [11], in test [12] and in [13] was “inactive” throughout. Also, the inhibition entry in [14], in test [15], in test [16] and in test [17] was “inactive” each time.

Consider `O=C1Cc2ccccc2Cc2ccc(Nc3ccc(F)cc3F)cc21`, for which the inhibition in [1] came out at 44%.

As to `O=C1Cc2ccccc2Cc2c(Nc3ccc(F)cc3F)cccc21`, the inhibition in test [1] was found to be 6%.

In the case of `Nc1ccccc1Nc1ccc2c(c1)CC(=O)c1ccccc1C2`, the IC50 in [18] was determined as 2.1 µM. In addition, the inhibition result in [2], in test [3], in test [4], in test [5], in [6] and in test [7] was “inactive” each time. Also, the inhibition result in [8], in [9], in test [10], in test [11], in [12] and in test [13] was “inactive” each time. Also, the inhibition result in test [14], in test [15], in test [16] and in test [17] was “inactive” in each case.

On to `Nc1ccccc1Nc1ccc2c(c1)C(=O)Cc1ccccc1O2`, for which the inhibition in [1] stood at 36%.

Regarding `Nc1ccccc1Nc1cccc2c1Oc1ccccc1CC2=O`, the inhibition in test [1] stood at 37%.

`O=C1Cc2ccccc2Oc2c(Nc3ccc(F)cc3F)cccc21`: the inhibition in test [1] stood at 12%.

The values are drawn from ChEMBL document CHEMBL1157789, “Design, synthesis and SAR of phenylamino-substituted 5,11-dihydro-dibenzo[a,d]cyclohepten-10-ones and 11H-dibenzo[b,f]oxepin-10-ones as p38 MAP kinase inhibitors” (Bioorg Med Chem Lett, 2010).
